Compounds with a hit are over-represented: about 2.9% of the library has one in this group of screens.
SENP6 inh – SENP6 protease inhibitors, primary screen, biochemical, luminescence, uHTS. 330,000 tested, 1.8% active. Recombinant SENP6 catalytic domain, aminoluciferin luminescence. Sentrin-specific protease 6 (Homo sapiens), Q9GZR1. AID 2599, 2010. inhibition, % at 10 µM;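 active = inhibition above about 50% at the single tested dose, limit read from the data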;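 note: plate controls were DMSO wells with enzyme for no effect and DMSO wells lacking enzyme for full effect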
Target sequence (Q9GZR1 628-1112 limits assumed): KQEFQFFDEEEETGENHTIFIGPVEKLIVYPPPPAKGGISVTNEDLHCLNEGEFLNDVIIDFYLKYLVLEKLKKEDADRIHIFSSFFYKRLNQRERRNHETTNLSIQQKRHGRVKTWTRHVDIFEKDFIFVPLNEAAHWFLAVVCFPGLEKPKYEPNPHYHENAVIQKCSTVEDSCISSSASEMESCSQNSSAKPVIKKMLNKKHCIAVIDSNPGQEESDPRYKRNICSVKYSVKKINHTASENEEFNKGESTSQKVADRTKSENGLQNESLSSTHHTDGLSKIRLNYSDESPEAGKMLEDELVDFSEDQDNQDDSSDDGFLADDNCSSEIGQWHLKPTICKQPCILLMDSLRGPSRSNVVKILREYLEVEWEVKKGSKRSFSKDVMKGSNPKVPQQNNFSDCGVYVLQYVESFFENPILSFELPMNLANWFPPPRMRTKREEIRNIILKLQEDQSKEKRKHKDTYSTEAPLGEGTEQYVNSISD
SENP7 inh – SENP7 protease inhibitors, primary screen, biochemical, luminescence, uHTS. Sentrin-specific protease 7 (Homo sapiens), Q9BQF6. recombinant SENP7, Z-RLRGG-aminoluciferin luminescence, 40 min. inhibition, % at 5 µM. 330,000 tested, 1.5% active;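 active = inhibition above about 50% at the single test dose, limit read from the data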;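 note: plate controls were DMSO with enzyme for no effect and no enzyme buffer wells for full effect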
HSP90 inh – HSP90 inhibitors, primary screen, cell lysate, luminescence. Rabbit reticulocyte lysate, luciferase refolding luminescence, 3 h. inhibition, % at 5.6 µM. Heat shock protein HSP 90 (rabbit reticulocyte lysate; luciferase refolding). 290,000 tested, 0.91% active;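 active = inhibition above the screen-wide mean plus 3 SD, computed separately per campaign, cut at about 16% in these data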;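 note: 0% = DMSO wells and 100% = 60 µM geldanamycin wells; inhibitors lower the luminescence because luciferase stays unfolded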
SENP1 FRET inh – human SENP1 catalytic domain inhibitors, primary screen, biochemical, FRET, uHTS | Sentrin-specific protease 1 (Homo sapiens), Q9P0U3 | recombinant SENP1 catalytic domain, CyPet-SUMO1-YPet FRET cleavage | inhibition, % at 10 µM | 360,000 tested, 0.21% active | AID 624204, 2012;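 active = inhibition at least 30% at 10 µM, raw YFP signal under a set limit, fluorescence ratio 0.5 to 1.5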;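 note: 0% = enzyme with DMSO and 100% = no enzyme wells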
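Test system: hSENP1 catalytic domain, recombinant; Amount: 20 pM final SENP1 enzyme; Medium: Tris pH 8 buffer plus EDTA, NaCl, BME, BSA, NP40, catalase; Schedule: 50 min enzyme reaction, room temperature, light-protected; Technique: FRET fluorescence in CFP and YFP emission channels; Controls: no-enzyme wells low, DMSO-plus-enzyme wells high control.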
SENP8 block-1 – human SENP8 protease inhibitors, primary screen, biochemical, fluorescence, Nedd8 protein substrate, uHTS; Sentrin-specific protease 8 (Homo sapiens), Q96LD8; inhibition, % at 20 µM; 360,000 tested, 0.64% active; recombinant SENP8; AID 602440, 2012; in the data active = inhibition mostly above about 40%, no sharp cut-off; inactive = mostly below about 27%
SENP8 block-2 – SENP8 protease inhibitors, primary screen, biochemical, luminescence | inhibition, % at 10 µM | AID 2540, 2010 | 330,000 tested, 1.2% active | purified SENP8, Z-RLRGG-aminoluciferin cleavage | Sentrin-specific protease 8 (Homo sapiens), Q96LD8; in the data active = inhibition above about 50%
SENP8 conf – human SENP8 protease inhibitors, confirmation, biochemical, Nedd8 protein substrate, single concentration; shares compounds with SENP8 block-1; purified SENP8, Nedd8-AMC/pro-Nedd8 cleavage fluorescence, 30 min; inhibition, % at 25 µM; 1,400 tested, 15% active; AID 624319, 2012; in the data active = inhibition mostly above about 39%, no sharp cut-off; inactive = mostly below about 34%
Active calls of the source: *; . = no result given.

SMILES	SENP6 inh	SENP7 inh	HSP90 inh	SENP1 FRET inh	SENP8 block-1	SENP8 block-2	SENP8 conf
Cc1cc(C)c2nc(N3CCCC(C(=O)NCCCN4CCOCC4)C3)sc2c1 (stereo not drawn)	-9	-6	2	0	17	-10	.
Cc1nn(-c2ccccc2)c(Cl)c1/C=N/NC(N)=O	-6	8	-4	3	3	1	.
CC(Nc1ccc(Br)cc1)C(=O)N/N=C/c1ccccc1OCc1ccccc1 (stereo not drawn)	-3	-7	-2	5	46*	-13	22
CCSc1nnc(NC(NC(=O)c2ccco2)(C(F)(F)F)C(F)(F)F)s1	11	-1	-2	0	41*	3	28
COc1cccc(C=Nc2cc(C(C)C)c(O)cc2C)c1O	.	.	.	9	70*	.	23
CCS(=O)(=O)N1CCC2(CC1)OCCN2S(=O)(=O)c1ccc(C)cc1	7	-5	.	1	5	16	.
COc1ccccc1N1CCN(S(=O)(=O)c2c(C(=O)N3CCOCC3)c(C)n(C)c2C)CC1	3	-2	-1	0	11	16	.
CC1=CC2(O)OCCN(CCO)C2=CC1=O (stereo not drawn)	9	3	2	-4	44*	8	32
CC(C)(C)C(=O)N1CCN(c2ccc(NC(=O)c3ccc([N+](=O)[O-])o3)cc2)CC1	12	12	5	-1	48*	6	27
COC(=O)C[C@H]1C=C[C@H](NC(=O)c2ccccn2)[C@@H](CO)O1	.	.	.	0	15	.	.
CCN(CC(=O)NC(C)(C)C)Cc1nc2c(Br)cc(Br)cc2c(=O)[nH]1	2	-4	-5	-10	41*	-10	25
O=C1C(Cl)=C(N2CCN(Cc3ccccc3)CC2)C(=O)N1c1ccccc1	-12	-4	0	8	48*	-4	11
Cc1cccc(N2C(=O)C(Cl)=C(N3CCOCC3)C2=O)c1	0	-12	2	6	46*	-4	2
CCC(=O)c1ccc(OCc2cn(CC(=O)c3ccc(O)cc3)nn2)cc1	.	.	.	2	32*	.	41*
N#CC1=C(N)Oc2cc(N)ccc2C1c1ccc(F)cc1F (stereo not drawn)	9	-3	-2	-37	-390	-6	.
CC(=O)NC1C(=O)N=C(SCC(=O)NC(C)c2ccccc2)NC1=O (stereo not drawn)	-21	8	1	1	2	6	.
O=C(Nc1nc2ccc(S(=O)(=O)N3CCCC3)cc2s1)c1ccccn1	-5	5	2	-4	-63	-9	.
COc1ccc(/C=N\Nc2ccc([N+](=O)[O-])cc2[N+](=O)[O-])c(C(=O)O)c1OC	-2	9	-2	1	48*	5	22
O=[N+]([O-])c1ccc(Sc2ccccc2Cl)nc1	-11	-3	1	0	40*	-2	8
CCOc1cc(/C=C2/SC(=Nc3ccccc3)N(Cc3cccnc3)C2=O)ccc1OCC#N	-21	0	-5	-2	40*	4	15
Cc1ccc(C2=N/C(=C\c3cccs3)C(=O)N2Nc2ccccc2)cc1	-1	-4	3	-23	42*	4	31
CN(C)S(=O)(=O)c1cccc(NC(=O)c2ccc3c(c2)S(=O)(=O)N=C2CCCCCN23)c1	-4	-10	.	-2	-4	7	.
COc1ccc(CN(C2CCCC2)S(=O)(=O)c2ccc(-n3cnnn3)cc2)cc1	-14	4	-1	-1	44*	-8	23
CC(=O)c1c(C)[nH]c(C(=O)OCc2csc(CC(=O)Nc3ccccc3C)n2)c1C	-7	7	.	-12	-6	-1	.
CCOC(=O)C1=CCN(S(=O)(=O)c2ccccc2)C1c1ccc(Cl)cc1 (stereo not drawn)	.	.	.	2	12	.	.
